Measurements reported in ChEMBL document CHEMBL1150130, “Activity-guided isolation of constituents of Renealmia nicolaioides with the potential to induce the phase II enzyme quinone reductase” (J Nat Prod, 2002).
Values after ≈ are worked out from the molar mass of the structure shown.

Legend:
Plasmodium falciparum = experiment: Antiplasmodial activity against Plasmodium falciparum D6; format: functional, organism-based
[1] = Chemopreventive index, ratio of IC50 for mouse Hepa-1c1c7 cells to drug level required to double specific NADPH:quinone reductase activity in mouse Hepa-1c1c7 cells; format: functional
Method in brief: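 Cultured mouse hepatoma Hepa 1c1c7 cells treated with extracts, fractions or pure isolates. QR induction was expressed as CD, the concentration that doubles QR specific activity. IC50 was the concentration giving half-maximal inhibition of cell viability in the same cells. Index computed as IC50/CD. Sulforaphane served as positive control.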

[2] = Cytotoxicity against mouse Hepa-1c1c7 cells; format: cell-based
Method in brief: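 Mouse Hepa 1c1c7 hepatoma cells were cultured and assessed in the same system as the QR induction assay. IC50 was taken as the concentration causing half-maximal inhibition of cell viability.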

Row | IC50 (Plasmodium falciparum) [µg/mL] | SMILES | Ratio [1] | IC50 [2] [µg/mL]
1 | < 5 | C=C1CC[C@@H](C(C)C)/C=C/[C@@](C)(O)CC[C@@H]1O |  | 
2 | < 5 | CC(C)C1=CC[C@@]2(C)[C@H](O)CC[C@](C)(O)[C@@H]2C1 [OPLODIOL] |  | 

The remaining lines, values behind:

Row | SMILES | IC50 (Plasmodium falciparum) [µg/mL] | Ratio [1] | IC50 [2] [µg/mL]
3 | C/C1=C\CC[C@](C)(O)/C=C/[C@H](C(C)C)CC1 | < 5 |  | 
4 | COc1cc(O)c2c(c1)O[C@H](c1ccccc1)CC2=O (racemic) [PINOSTROBIN] |  | >111 | > 100
5 | COc1cc(O)c(C(=O)/C=C/c2ccccc2)c(OC)c1 [FLAVOKAWAIN B] |  |  | 7.2 (≈ 25.3 µM)
6 | C[S+]([O-])CCCCN=C=S (stereo not drawn) [SULFORAPHANE] |  | 23.8 | 2.07 (≈ 11.7 µM)
